Assay results published in ChEMBL document CHEMBL3868630, “Synthesis, anti-proliferative activity, SAR study, and preliminary in vivo toxicity study of substituted N,N'-bis(arylmethyl)benzimidazolium salts against a panel of non-small cell lung cancer cell lines” (Bioorg Med Chem, 2017).

Columns and labels:
[1] = Cytotoxicity against human NCI-H1975 cells assessed as decrease in cell viability after 72 hrs by MTT assay; assay type: functional, cell-based; conditions: NCI-H1975, 72 h
In short: (§1)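 Cells kept in RPMI 1640 with 10% FBS at 37 °C, 5% CO2, passaged every 2-3 days; seeded at 5,000-7,000 cells/well and left 24 h. Compounds dissolved in 1% DMSO, diluted in fresh medium to 1, 4, 16 and 32 µM, added in sextuplicate; 72 h exposure. MTT added for 3-4 h, medium removed, DMSO added for 15 min at 37 °C, OD read at 540 nm.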

[2] = Cytotoxicity against human A549 cells assessed as decrease in cell viability after 72 hrs by MTT assay; assay type: functional, cell-based; conditions: A549, 72 h; in short: as §1
[3] = Aqueous solubility of the compound; assay type: physicochemical
[4] = Cytotoxicity against human HCC827 cells assessed as decrease in cell viability after 72 hrs by MTT assay; assay type: functional, cell-based; conditions: HCC827, 72 h; in short: as §1
[5] = Cytotoxicity against human NCI-H460 cells assessed as decrease in cell viability after 72 hrs by MTT assay; assay type: functional, cell-based; conditions: NCI-H460, 72 h; in short: as §1
[6] = Cytotoxicity against human HOP62 cells assessed as cell growth at 10 uM after 48 hrs by SRB assay relative to control; assay type: functional; conditions: HOP-62, 48 h, read-out: Activity
[7] = Growth inhibition of human A549 cells after 48 hrs by SRB assay; assay type: functional; conditions: A549, 48 h
[8] = Cytotoxicity against human A549 cells assessed as cell growth at 10 uM after 48 hrs by SRB assay relative to control; assay type: functional; conditions: A549, 48 h, read-out: Activity
[9] = Growth inhibition of human EKVX cells after 48 hrs by SRB assay; assay type: functional
[10] = Growth inhibition of human NCI-H522 cells after 48 hrs by SRB assay; assay type: functional; conditions: NCI-H522, 48 h; for CC50: read-out: LC50 (the source's name)
[11] = Growth inhibition of human NCI-H322M cells after 48 hrs by SRB assay; assay type: functional; conditions: for CC50: read-out: LC50 (the source's name)
[12] = Growth inhibition of human NCI-H226 cells after 48 hrs by SRB assay; assay type: functional; conditions: NCI-H226, 48 h
[13] = Growth inhibition of human NCI-H23 cells after 48 hrs by SRB assay; assay type: functional; conditions: NCI-H23, 48 h
[14] = Cytotoxicity against human NCI-H226 cells assessed as cell growth at 10 uM after 48 hrs by SRB assay relative to control; assay type: functional; conditions: NCI-H226, 48 h, read-out: Activity
[15] = Cytotoxicity against human NCI-H460 cells assessed as cell growth at 10 uM after 48 hrs by SRB assay relative to control; assay type: functional; conditions: NCI-H460, 48 h, read-out: Activity
[16] = Cytotoxicity against human NCI-H23 cells assessed as cell growth at 10 uM after 48 hrs by SRB assay relative to control; assay type: functional; conditions: NCI-H23, 48 h, read-out: Activity
[17] = Cytotoxicity against human EKVX cells assessed as cell growth at 10 uM after 48 hrs by SRB assay relative to control; assay type: functional; conditions: read-out: Activity
[18] = Growth inhibition of human HOP92 cells after 48 hrs by SRB assay; assay type: functional; conditions: HOP-92, 48 h
[19] = Growth inhibition of human NCI-H460 cells after 48 hrs by SRB assay; assay type: functional; conditions: NCI-H460, 48 h
[20] = Cytotoxicity against human NCI-H322M cells assessed as cell growth at 10 uM after 48 hrs by SRB assay relative to control; assay type: functional; conditions: read-out: Activity
[21] = Growth inhibition of human HOP62 cells after 48 hrs by SRB assay; assay type: functional; conditions: HOP-62, 48 h; for CC50: read-out: LC50 (the source's name)
[22] = Cytotoxicity against human HOP92 cells assessed as cell growth at 10 uM after 48 hrs by SRB assay relative to control; assay type: functional; conditions: HOP-92, 48 h, read-out: Activity
[23] = Cytotoxicity against human NCI-H522 cells assessed as cell growth at 10 uM after 48 hrs by SRB assay relative to control; assay type: functional; conditions: NCI-H522, 48 h, read-out: Activity

SMILES | IC50 [1] [µM] | IC50 [2] [µM] | solubility [3] [µg/mL] | IC50 [4] [µM] | IC50 [5] [µM] | growth at 10 µM [6] [%] | GI50 [7] [µM] | TGI [7] [µM] | growth at 10 µM [8] [%] | GI50 [9] [µM] | TGI [9] [µM] | GI50 [10] [µM] | TGI [10] [µM] | GI50 [11] [µM] | growth at 10 µM [14] [%] | growth at 10 µM [15] [%] | growth at 10 µM [16] [%] | growth at 10 µM [17] [%] | growth at 10 µM [20] [%] | growth at 10 µM [22] [%] | also measured
COCCOCCOCc1n(Cc2ccc3ccccc3c2)c2cc(C)c(C)cc2[n+]1Cc1ccc2ccccc2c1.[Br-] | < 1 | 2 | 1000 | 2 | < 1 | – | – | – | – | – | – | – | – | – | – | – | – | – | – | – | –
Cc1n(Cc2ccc3ccccc3c2)c2ccccc2[n+]1Cc1ccc2ccccc2c1.[Br-] | 2 | 4 | < 500 | 4 | 3 | -62 | 1.76 | 3.4 | 8.96 | 1.78 | 4.08 | 0.036 | 2.27 | 1.56 | -9.12 | -73.9 | -29.5 | 9.57 | 9.37 | -68.2 | LC50 [7]: 6.55 µM; TGI [11]: 3 µM; CC50 [11]: 5.78 µM; GI50 [12]: 1.44 µM; TGI [12]: 3.2 µM; TGI [13]: 2.76 µM; GI50 [18]: 0.0317 µM; LC50 [18]: 5.03 µM; TGI [18]: 2.06 µM; GI50 [19]: 1.47 µM; TGI [19]: 3.02 µM; GI50 [21]: 1.69 µM; TGI [21]: 3.24 µM
O=C(OCc1ccc2ccccc2c1)c1ccc2c(c1)n(Cc1ccc3ccccc3c1)c[n+]2Cc1ccc2ccccc2c1.[Br-] | 4 | 7 | < 500 | 7 | 4 | – | – | – | – | – | – | – | – | – | – | – | – | – | – | – | –
OCCCc1n(Cc2ccc3ccccc3n2)c2ccccc2[n+]1Cc1ccc2ccccc2c1.[Br-] | 3 | 12 | < 500 | 11 | 4 | – | – | – | – | – | – | – | – | – | – | – | – | – | – | – | –
COC(=O)c1cc2c(cc1C(=O)OC)[n+](Cc1ccc3ccccc3c1)cn2Cc1ccc2ccccc2c1.[Br-] | 15 | 23 | < 500 | 20 | 26 | 78.8 | – | – | 92.2 | – | – | – | – | – | 77.7 | 94.5 | 93.2 | 94.3 | 90.6 | 84.7 | growth at 10 µM [23]: 77.3%
COC(=O)c1ccc2c(c1)n(Cc1ccc3ccccc3c1)c[n+]2Cc1ccc2ccccc2c1.[Br-] | 7 | 16 | < 500 | 12 | 9 | 63.8 | – | – | 75 | – | – | – | – | – | 61.3 | 28.6 | 34.6 | 71 | 57.2 | -10.7 | growth at 10 µM [23]: 26.3%
Cc1cc2c(cc1C)[n+](Cc1ccc3ccccc3n1)cn2Cc1ccc2ccccc2n1.[Cl-] | < 1 | 4 | 1400 | 3 | 2 | 4.38 | 2.83 | 13 | 30.4 | 2.29 | 11.1 | 0.704 | 2.47 | 1.37 | 9.61 | 0.34 | 1.58 | 39.6 | 36 | -27.3 | LC50 [7]: 63.5 µM; LC50 [9]: 66 µM; CC50 [10]: 6.89 µM; TGI [11]: 8.62 µM; CC50 [11]: 30.5 µM; GI50 [12]: 1.59 µM; LC50 [12]: > 100 µM; TGI [12]: 4.01 µM; GI50 [13]: 0.736 µM; LC50 [13]: 29.6 µM; TGI [13]: 3.53 µM; GI50 [18]: 0.484 µM; LC50 [18]: 5.22 µM; TGI [18]: 2 µM; GI50 [19]: 0.63 µM; LC50 [19]: 6.2 µM; TGI [19]: 2.21 µM; GI50 [21]: 1.27 µM; TGI [21]: 3.13 µM; CC50 [21]: 7.72 µM
[Cl-].c1ccc2nc(Cn3c[n+](Cc4ccc5ccccc5n4)c4ccccc43)ccc2c1 | 3 | 10 | 2400 | 6 | 4 | 53.8 | 11.6 | 25.9 | 54 | 5.7 | 23.7 | 1.56 | 9.72 | 3.68 | 37.1 | 32.4 | 32 | 74.7 | 78.1 | -8.16 | LC50 [7]: 58 µM; LC50 [9]: 72.1 µM; CC50 [10]: 44.7 µM; TGI [11]: 17.1 µM; CC50 [11]: 43.5 µM; GI50 [12]: 4.13 µM; LC50 [12]: 78.2 µM; TGI [12]: 20.4 µM; GI50 [13]: 1.47 µM; LC50 [13]: 49.4 µM; TGI [13]: 10.3 µM; GI50 [18]: 0.93 µM; LC50 [18]: 25 µM; TGI [18]: 4.3 µM; GI50 [19]: 2.8 µM; LC50 [19]: 41.8 µM; TGI [19]: 12.3 µM; GI50 [21]: 2.97 µM; TGI [21]: 13.7 µM; CC50 [21]: 41 µM
O=C(O)CCc1n(Cc2ccc3ccccc3c2)c2ccccc2[n+]1Cc1ccc2ccccc2c1.[Cl-] | > 30 | > 30 | < 500 | > 30 | > 30 | – | – | – | – | – | – | – | – | – | – | – | – | – | – | – | –
O=C(O)c1cc2c(cc1C(=O)O)[n+](Cc1ccc3ccccc3c1)cn2Cc1ccc2ccccc2c1.[Cl-] | > 30 | > 30 | < 500 | > 30 | > 30 | – | – | – | – | – | – | – | – | – | – | – | – | – | – | – | –
OCCCc1n(Cc2ccc3ccccc3c2)c2ccccc2[n+]1Cc1ccc2ccccc2c1.[Br-] | 4 | 10 | < 500 | 6 | 4 | 37.5 | 6.97 | 31.4 | 68.4 | 3.68 | 19.4 | 1.05 | 3.95 | 2.15 | 48.5 | 18.4 | 19 | 47.6 | 49.9 | -24.3 | LC50 [7]: > 100 µM; LC50 [9]: 70.6 µM; CC50 [10]: 84.4 µM; TGI [11]: 9.1 µM; CC50 [11]: 31.7 µM; GI50 [12]: 2.23 µM; LC50 [12]: 99.6 µM; TGI [12]: 10.5 µM; GI50 [13]: 1.65 µM; LC50 [13]: 56.8 µM; TGI [13]: 8.17 µM; GI50 [18]: 0.566 µM; LC50 [18]: 69.1 µM; TGI [18]: 3.1 µM; GI50 [19]: 2.43 µM; LC50 [19]: 80.3 µM; TGI [19]: 9.57 µM; GI50 [21]: 2.32 µM; TGI [21]: 11.6 µM; CC50 [21]: 82.7 µM
Cc1cc2c(cc1C)[n+](Cc1ccc3ccccc3c1)cn2Cc1ccc2ccccc2c1.[Br-] | 2 | 3 | < 500 | 2 | 2 | -73 | 1.42 | 2.95 | -71.3 | 1.37 | 2.88 | 1.25 | 2.99 | 1.14 | -25.5 | -76.8 | -71.8 | -64.3 | -8.28 | -80.8 | TGI [11]: 2.42 µM; GI50 [12]: 1.39 µM; TGI [12]: 3.42 µM; GI50 [13]: 0.872 µM; TGI [13]: 2.28 µM; GI50 [18]: 0.587 µM; TGI [18]: 2.53 µM; GI50 [19]: 0.662 µM; GI50 [21]: 1.03 µM; TGI [21]: 2.47 µM
COC(=O)Cc1n(Cc2ccc3ccccc3c2)c2ccccc2[n+]1Cc1ccc2ccccc2c1.[Br-] | 6 | 8 | < 500 | 8 | 7 | – | – | – | – | – | – | – | – | – | – | – | – | – | – | – | –
COc1ccc2c(c1)n(Cc1ccc3ccccc3c1)c[n+]2Cc1ccc2ccccc2c1.[Br-] | 2 | 6 | < 500 | 4 | 4 | – | – | – | – | – | – | – | – | – | – | – | – | – | – | – | –
Cl.O=C(O)c1ccc2c(c1)n(Cc1ccc3ccccc3c1)c[n+]2Cc1ccc2ccccc2c1.[Br-] | 23 | 12 | < 500 | > 30 | 16 | – | – | – | – | – | – | – | – | – | – | – | – | – | – | – | –
